The values that follow come from ChEMBL document CHEMBL1141368, “Identification of a nonpeptidic and conformationally restricted bradykinin B1 receptor antagonist with anti-inflammatory activity” (J Med Chem, 2007).

The target in data set [1] is T1, B1 bradykinin receptor (Homo sapiens, UniProt P46663).
T1 sequence (P46663 whole entry): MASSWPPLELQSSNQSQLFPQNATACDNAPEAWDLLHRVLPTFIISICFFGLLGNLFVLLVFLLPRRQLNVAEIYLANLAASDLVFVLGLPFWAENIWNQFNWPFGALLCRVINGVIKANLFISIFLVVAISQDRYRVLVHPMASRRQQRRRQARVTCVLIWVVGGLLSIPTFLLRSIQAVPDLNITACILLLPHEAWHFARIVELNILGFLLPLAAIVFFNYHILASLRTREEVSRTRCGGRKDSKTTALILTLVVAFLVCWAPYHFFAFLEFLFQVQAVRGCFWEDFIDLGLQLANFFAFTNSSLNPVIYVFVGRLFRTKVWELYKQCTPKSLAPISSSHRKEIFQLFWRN
As to the kind of experiment: Antagonistic activity at human bradykinin B1 receptor expressed in CHO cells assessed as effect on DAK-mediated calcium mobilization. The class given is functional, cell-based. The method in brief: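 B1 receptor cDNA transfected into CHO cells; antagonist potency given as IC50 ± SEM with the number of determinations (n).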

Data set [2] addresses T1, B1 bradykinin receptor. As to the kind of experiment: Displacement of [3H]DAK from human bradykinin B1 receptor expressed in CHO-D cells. In kind it is cell-based.
For data set [3], the target named is T2, B2 bradykinin receptor (Homo sapiens, UniProt P30411).
T2 sequence (P30411 whole entry): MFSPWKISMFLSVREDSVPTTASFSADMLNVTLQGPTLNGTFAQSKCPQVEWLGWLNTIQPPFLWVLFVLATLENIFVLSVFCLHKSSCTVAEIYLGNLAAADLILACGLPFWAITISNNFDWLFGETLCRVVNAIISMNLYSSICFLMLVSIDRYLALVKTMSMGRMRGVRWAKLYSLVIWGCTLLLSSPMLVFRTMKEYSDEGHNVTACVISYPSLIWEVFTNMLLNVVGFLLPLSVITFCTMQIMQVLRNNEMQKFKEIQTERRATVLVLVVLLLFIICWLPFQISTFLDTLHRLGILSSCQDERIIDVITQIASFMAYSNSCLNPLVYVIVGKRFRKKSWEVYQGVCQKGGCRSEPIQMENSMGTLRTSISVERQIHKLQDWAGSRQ
As to the kind of experiment: Displacement of [3H]bradykinin from human bradykinin B2 receptor expressed in CHO-K1 cells. In kind it is cell-based. (In a radioligand displacement assay an active substance lowers the binding of a labelled ligand.)

Data set [4] is described as follows: AUC (0-inf) in rat at 1 mg/kg, iv. Also noted: time infinity, dose 1 mg/kg, route intravenous. The class given is ADME, organism-based. The conditions noted are these: plasma.
Data set [5] deals with Plasma. As to the kind of experiment: Fraction unbound in rat plasma. In kind it is ADME, cell-free.
Data set [6] has as its system Rattus norvegicus. The experiment in a line: Reduction of exudates volume in rat reverse passive arthus model at 30 mg/kg, sc relative to control. The class given is functional. Further details: scale not given: the % may be the effect or the level left; call rule not given here. To be noted: route subcutaneous. In a few lines:
(§1)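 Reverse passive Arthus inflammation model in rats; drug given s.c. at 30, 60 or 90 mg/kg; exudate volume expressed relative to saline-treated animals and tested for statistical significance.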

Data set [7] in a line: Cmax in rat at 10 mg/kg, sc. The class given is ADME, organism-based. Further details: dose 10 mg/kg, route subcutaneous. The conditions noted are these: in vivo.
The nature of data set [8]: Half life in rat at 10 mg/kg, sc. To be noted: in vivo. The class given is ADME, organism-based. Also noted: dose 10 mg/kg, route subcutaneous.
A short description of data set [9]: AUC (0-t) in rat at 1 mg/kg, iv. In kind it is ADME, organism-based. Further details: dose 1 mg/kg, route intravenous. To be noted: plasma.
The nature of data set [10]: Half life in rat at 1 mg/kg, iv. The class given is ADME, organism-based. Further details: dose 1 mg/kg, route intravenous. To be noted: in vivo.
Data set [11] concerns Rattus norvegicus. The experiment in a line: Relevant drug concentration for 5-6 hrs in rat at 90 mg/kg, sc. In kind it is ADME, organism-based. Further details: dose 90 mg/kg, route subcutaneous. The conditions noted are these: in vivo.
A short description of data set [12]: Clearance in rat at 10 mg/kg, sc. In kind it is ADME, organism-based. Also noted: dose 10 mg/kg, route subcutaneous. The conditions noted are these: in vivo.
Data set [13] in a line: Mean residence time in rat at 1 mg/kg, iv. In kind it is ADME, organism-based. Further details: dose 1 mg/kg, route intravenous. The conditions noted are these: in vivo.
A short description of data set [14]: AUC (0-t) in rat at 10 mg/kg, sc. In kind it is ADME, organism-based. Further details: dose 10 mg/kg, route subcutaneous. The conditions noted are these: plasma.
Data set [15] in a line: AUC (0-inf) in rat at 10 mg/kg, sc. In kind it is ADME, organism-based. Further details: time infinity, dose 10 mg/kg, route subcutaneous. To be noted: plasma.
The test system of data set [16] is Rattus norvegicus. As to the kind of experiment: Reduction of exudates volume in rat reverse passive arthus model at 60 mg/kg, sc relative to control. Also noted: scale not given: the % may be the effect or the level left. In kind it is functional. The conditions noted are these: route subcutaneous. The method in brief: as §1
Data set [17] in a line: Volume of distribution in rat at 1 mg/kg, iv. In kind it is ADME, organism-based. Also noted: dose 1 mg/kg, route intravenous. To be noted: in vivo, read-out: Vss.
Data set [18] can be described thus: Bioavailability in rat at 10 mg/kg, sc. The conditions noted are these: in vivo. In kind it is ADME, organism-based.
The subject of data set [19] is Rattus norvegicus. As to the kind of experiment: Reduction of exudates volume in rat reverse passive arthus model at 90 mg/kg, sc relative to control. In kind it is functional. Also noted: scale not given: the % may be the effect or the level left. The conditions noted are these: route subcutaneous. In a few lines: as §1
Data set [20] deals with Rattus norvegicus. The experiment in a line: Reduction of exudates volume in rat carrageenan-induced pleurisy model at 90 mg/kg, sc relative to control. The class given is functional. Further details: scale not given: the % may be the effect or the level left. The conditions noted are these: route subcutaneous.
A short description of data set [21]: Tmax in rat at 10 mg/kg, sc. Further details: dose 10 mg/kg, route subcutaneous. The conditions noted are these: in vivo. In kind it is ADME, organism-based.
In data set [22] the test system is Rattus norvegicus. The experiment in a line: Reduction of edema formation in rat reverse passive arthus model at 3 mg/kg, po. In kind it is ADME, organism-based. Also noted: dose 3 mg/kg, route oral. To be noted: in vivo.

Regarding `O=C(C[C@@H](NS(=O)(=O)c1ccc2ccccc2c1)c1ccccc1)NCCc1ccc(CN2CCCCC2)cc1`, the concentration for half-maximal inhibition (IC50) in data set [1] amounted to 540 nM.
`C[C@@H](NC(=O)C[C@@H](NS(=O)(=O)c1ccc2ccccc2c1)c1ccccc1)c1ccc(CN2CCCCC2)cc1`: the Ki in [2] was found to be 17 nM. Moreover, the half-maximal inhibitory concentration (IC50) in [1] was 302 nM.
Regarding `O=C(C[C@@H](NS(=O)(=O)c1ccc2ccccc2c1)c1ccccc1)NC1CCc2cc(CCN3CCCCC3)ccc2C1` (stereo partly drawn), in data set [1], the 50% inhibitory concentration (IC50) came out at 325 nM.
For `CN1c2cc(CN3CCCCC3)ccc2[C@@H](NC(=O)C[C@@H](NS(=O)(=O)c2ccc3ccccc3c2)c2ccccc2)CS1(=O)=O`, the Ki in data set [2] amounted to 1.3 nM; in [3], 35000 nM. For the same molecule, the IC50 in [1] amounted to 10.7 nM.
`O=C(C[C@@H](NS(=O)(=O)c1ccc2ccccc2c1)c1ccccc1)N[C@H]1CCOc2cc(CN3CCCCC3)ccc21` had an inhibitory constant (Ki) in [3] greater than 20000 nM.
With `CN1c2cc(CN3CCCCC3)ccc2[C@H](NC(=O)C[C@@H](NS(=O)(=O)c2ccc3ccccc3c2)c2ccccc2)CS1(=O)=O`, the figures for the inhibition constant Ki in data set [2] and in data set [3] were 15.8 nM and 16000 nM, respectively. Further, the IC50 in [1] was found to be 14 nM.
Regarding `O=C(C[C@@H](NS(=O)(=O)c1ccc2ccccc2c1)c1ccccc1)N[C@H]1CCc2cc(CN3CCCCC3)ccc21`, the Ki in [2] was 241 nM; in data set [3] it was 13300 nM. Besides, the half-inhibitory concentration (IC50) in data set [1] is 183 nM.
For `O=C(C[C@@H](NS(=O)(=O)c1ccc2ccccc2c1)c1ccccc1)N[C@@H]1CCOc2cc(CN3CCCCC3)ccc21`, the AUC(0-inf) in data set [4] worked out at 201 ng·h/mL; in data set [15] it was 2090 ng·h/mL. The molecule further came in with a Fu in data set [5] of 0.032. Moreover, the Activity in [6] is given as 14%; in [16] it was 10%; in data set [19], 26%; in [20], 22%. The molecule also yielded a Cmax in data set [7] of 825 ng/mL. The half-life in data set [8] was 2.2 h; in [10] it was 1.4 h. Further, the exposure AUC(0-t) in data set [9] worked out at 194 ng·h/mL; in data set [14], 1960 ng·h/mL. Moreover, in data set [3], the inhibitory constant (Ki) was greater than 50000 nM. Further, the concentration in data set [11] worked out at 125 nM. In [12], the CL/F was 79.6 mL/min/kg. In [13], this molecule yielded an MRT of 1.5 h. Also, the Vd in data set [17] was found to be 7.43 L/kg. In addition, the bioavailability in data set [18] amounted to 106%. For the same molecule, in data set [21], the Tmax is 0.4 h.
With `O=C(C[C@H](NS(=O)(=O)c1ccc2ccccc2c1)c1ccccc1)NCc1ccc(CN2CCCCC2)cc1`, the IC50 in [1] is greater than 4000 nM.
The molecule `O=C(C[C@@H](NS(=O)(=O)c1ccc2ccccc2c1)c1ccccc1)NCc1ccc(CN2CCCCC2)cc1` came in with an inhibition constant (Ki) in data set [2] of 132 nM. Moreover, the IC50 in data set [1] came out at 447 nM.
As to `O=C(C[C@@H](NS(=O)(=O)c1ccc2ccccc2c1)c1ccccc1)N[C@@H]1CCc2cc(CN3CCCCC3)ccc21`, the figures for the inhibition constant (Ki) in data set [2] and in data set [3] were 1.6 nM and 49200 nM, respectively. The concentration for half-maximal inhibition (IC50) in [1] was 5.6 nM.
For `O=C(CC(NS(=O)(=O)c1ccc2ccccc2c1)c1ccccc1)NCc1ccc(CN2CCCCC2)cc1` (racemic), the figures for the Ki in data set [2] and in data set [3] were 382 nM and 56000 nM, respectively. Moreover, the IC50 in [1] was found to be 359 nM.
In the case of `COc1ccc2c(c1)c(CC(=O)O)c(C)n2C(=O)c1ccc(Cl)cc1` [INDOMETHACIN], in data set [22], the Activity result was “Not Active”.

The IC50 is the point on the concentration scale where inhibition reaches its midpoint. One may read the Ki as a measure of affinity in units of concentration, obtained from inhibition or displacement. For orientation: AUC(0-inf) means the area under the concentration-time curve extrapolated to infinity. For orientation: Cmax means the highest concentration seen after dosing. The term half-life denotes the time in which the quantity being followed falls by half. By AUC(0-t) is commonly meant the area under the concentration-time curve up to a stated or last time point. Broadly, the CL/F is clearance divided by bioavailability, as obtained after extravascular dosing. For orientation: MRT means a mean duration of stay, worked out from the concentration-time curve. As usually defined, the Tmax is the time from dosing to the highest level.
